Results on three substances are retold here after publication PMC5992689 (Molecular Therapy. Nucleic Acids, 2018).

Assay [1] has as its system NSC-34 cells (neuron). Kind of assay: Binding of FITC-labeled peptides to neuronal cells. In kind it is cell-based. Particulars: FITC-labeled peptide 1 μg/mL, 24 hr, MAP2 immunostaining. The essentials:
(§1)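 Cells were exposed to FITC-labelled peptide at 1 μg/mL in culture medium for 24 hr, fixed in 4% PFA and immunostained for MAP2 (NSC-34, maintained in DMEM/F12 with 10% FCS), GFAP (primary astrocytes) or Iba1 (primary microglia). Primary cultures came from C57BL/6 pups 1–2 days postpartum. FITC-positive marker cells were counted by confocal microscopy in six independent wells and averaged as a percentage; experiments were run in triplicate.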

Assay [2] relates to CD86 (M1)-positive primary microglia. Kind of assay: CD86 immunocytochemistry of peptide-labeled microglia. The format is cell-based, C57BL/6 mice. Conditions: FITC-labeled peptide 1 μg/mL, 24 hr; n = 6 wells. The essentials: (§2)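 Primary C57BL/6 microglia were isolated from 14-day mixed glial culture and incubated 24 hr with FITC-peptide at 1 μg/mL. They were then fixed in 4% PFA and immunostained for CD86 (M1) or CD206 (M2) with Alexa Fluor 555 secondaries. Marker-positive cells were counted by confocal microscopy as a percentage of FITC-positive microglia across six independent wells, with >1,000 cells in total and triplicate experiments.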

For assay [3], the system named is primary cultured astrocytes. Nature of the assay: Binding of FITC-labeled peptides to cultured astrocytes. In kind it is cell-based, C57BL/6 mice. Conditions: FITC-labeled peptide 1 μg/mL, 24 hr, GFAP immunostaining. The essentials: as §1
Assay [4] has as its system CD206 (M2)-positive primary microglia. Nature of the assay: CD206 immunocytochemistry of peptide-labeled microglia. Conditions: FITC-labeled peptide 1 μg/mL, 24 hr; n = 6 wells. The format is cell-based, C57BL/6 mice. The essentials: as §2
Assay [5] deals with primary cultured microglia. Kind of assay: Binding of FITC-labeled peptides to cultured microglia. Particulars: FITC-labeled peptide 1 μg/mL, 24 hr; for FITC labeling of primary cultured microglia (in words): Iba1 immunostaining; for percentage of FITC-positive microglia in all Iba1-positive cells: n = 6 wells. The format is cell-based, C57BL/6 mice. The method in brief: as §1

Assay [6] has as its system spinal cord astrocytes (GFAP) and microglia (Iba1). The format is in vivo, C57BL/6 mice. Particulars: 3 μg FITC-labeled peptide, intrathecal, 3 hr; MG1 compared with MG2.
In assay [7] the test system is KT-5 cells (astrocytes). Kind of assay: Phage display panning. The format is binding. Conditions: 48 of the 58 phage plaques, astrocytes (KT-5). The essentials: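 A CX7C M13 library in Tris-buffered saline (pH 7.5) was given via tail vein to C57BL/6 mice. After 5 min, blood was removed transcardially, and spinal cords were homogenised in DMEM with protease inhibitor. Phage were titrated as plaques in E. coli ER2738, amplified and re-injected for three rounds. Three 5-min in vitro panning cycles on KT-5 cells followed, and pIII inserts of 50–58 phages were sequenced.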

As to C-HHSSSAR-C [MG1], the “FITC labeling of NSC-34 cells (in words)” value in assay [1] is given as “not observed”. For the same substance, the “percentage of CD86-positive cells in the microglia labeled with the peptide” value in assay [2] is given as 40%. Besides, in assay [3], the “FITC labeling of primary cultured astrocytes (in words)” value is reported as “not observed”. Besides, the “percentage of CD206-positive cells in the microglia labeled with the peptide” value in assay [4] amounted to 26%. Further, in assay [5], the “FITC labeling of primary cultured microglia (in words)” value is given as “mainly present in Iba1-positive microglia” and the “percentage of FITC-positive microglia in all Iba1-positive cells” value is given as “approximately 60%”. Further, the “accumulation of peptide in the spinal cord tissues” value in assay [6] is “greater accumulation of MG1 peptides than of MG2 peptides”.

C-LNSSQPS-C [AS1]: the “FITC labeling of NSC-34 cells (in words)” value in assay [1] is “not with MAP2 staining in neurons or Iba1 staining in microglia”. Also, in assay [3], the “FITC labeling of primary cultured astrocytes (in words)” value is reported as “only observed in astrocytes”. In assay [7], the “frequency of phage plaques” value was found to be 83%. For the same substance, the “FITC labeling of primary cultured microglia (in words)” value in assay [5] is reported as “not with MAP2 staining in neurons or Iba1 staining in microglia”.

As for C-NTGSPYE-C [MG2], the “FITC labeling of NSC-34 cells (in words)” value in assay [1] is “not in the NSC-34 cells or astrocytes”. Besides, in assay [2], the “percentage of CD86-positive cells in the microglia labeled with the peptide” value came out at 27%. Also, in assay [3], the “FITC labeling of primary cultured astrocytes (in words)” value was “not in the NSC-34 cells or astrocytes”. Also, the “percentage of CD206-positive cells in the microglia labeled with the peptide” value in assay [4] amounted to 47%. Moreover, in assay [5], the “FITC labeling of primary cultured microglia (in words)” value is “observed only in the primary cultured microglia” and the “percentage of FITC-positive microglia in all Iba1-positive cells” value was “approximately 40%”.
